Laboratory results: ChEMBL document CHEMBL2202955, “Identification of Potent, Selective, Cell-Active Inhibitors of the Histone Lysine Methyltransferase EZH2” (ACS Med Chem Lett, 2012)

Experiments:
[1] = molecular target: Histone-lysine N-methyltransferase SUV39H2 (Homo sapiens, UniProt Q9H5I1); experiment: Inhibition of SUV39H2 using histone H3 as substrate preincubated for 10 mins followed by addition of [3H]SAM and incubated for 60 mins
Summary of the method: (§1)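 Panel of methyltransferases tested for selectivity. […] Values are the mean of at least two independent replicates.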

[2] = molecular target: T1, Histone-lysine N-methyltransferase SUV39H1 (Homo sapiens, UniProt O43463); experiment: Inhibition of SUV39H1 using histone H3 as substrate preincubated for 10 mins followed by addition of [3H]SAM and incubated for 60 mins; summary of the method: as §1
T1 sequence (O43463 whole entry): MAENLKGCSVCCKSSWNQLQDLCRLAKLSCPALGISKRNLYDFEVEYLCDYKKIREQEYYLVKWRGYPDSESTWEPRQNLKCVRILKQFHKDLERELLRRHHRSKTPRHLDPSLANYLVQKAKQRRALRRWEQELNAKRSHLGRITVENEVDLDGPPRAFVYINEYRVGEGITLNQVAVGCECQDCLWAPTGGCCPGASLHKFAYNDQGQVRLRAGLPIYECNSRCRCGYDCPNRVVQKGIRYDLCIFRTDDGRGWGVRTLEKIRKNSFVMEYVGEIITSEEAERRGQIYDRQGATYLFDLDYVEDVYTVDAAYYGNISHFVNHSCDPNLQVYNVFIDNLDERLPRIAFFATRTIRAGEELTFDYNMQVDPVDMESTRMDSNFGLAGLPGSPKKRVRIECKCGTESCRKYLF

[3] = molecular target: T2, Histone-lysine N-methyltransferase SETMAR (Homo sapiens, UniProt Q53H47); experiment: Inhibition of SETMAR using histone H3 as substrate preincubated for 10 mins followed by addition of [3H]SAM and incubated for 60 mins; summary of the method: as §1
T2 sequence (Q53H47 whole entry): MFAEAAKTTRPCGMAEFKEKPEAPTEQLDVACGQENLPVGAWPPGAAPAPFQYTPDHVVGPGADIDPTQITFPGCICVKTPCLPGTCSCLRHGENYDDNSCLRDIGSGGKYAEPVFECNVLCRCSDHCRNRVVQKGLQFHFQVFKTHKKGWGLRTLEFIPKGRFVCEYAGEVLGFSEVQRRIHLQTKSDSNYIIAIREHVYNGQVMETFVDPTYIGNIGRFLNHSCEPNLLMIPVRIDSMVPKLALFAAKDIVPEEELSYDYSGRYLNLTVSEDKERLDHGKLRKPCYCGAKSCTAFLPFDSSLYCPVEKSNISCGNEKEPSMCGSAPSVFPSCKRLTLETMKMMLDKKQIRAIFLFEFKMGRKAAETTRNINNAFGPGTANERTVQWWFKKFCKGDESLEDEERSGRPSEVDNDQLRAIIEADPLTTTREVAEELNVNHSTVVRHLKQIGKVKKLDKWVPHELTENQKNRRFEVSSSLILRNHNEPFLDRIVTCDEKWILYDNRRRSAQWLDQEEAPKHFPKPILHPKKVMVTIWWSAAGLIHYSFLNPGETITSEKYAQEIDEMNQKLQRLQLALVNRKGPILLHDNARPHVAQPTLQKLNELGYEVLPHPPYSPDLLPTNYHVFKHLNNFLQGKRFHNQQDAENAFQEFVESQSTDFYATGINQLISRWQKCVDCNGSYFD

[4] = molecular target: Protein arginine N-methyltransferase 5 (Homo sapiens, UniProt O14744); experiment: Inhibition of PRMT5 using histone H3 as substrate preincubated for 10 mins followed by addition of [3H]SAM and incubated for 60 mins; summary of the method: as §1
[5] = molecular target: Protein arginine N-methyltransferase 1 (Homo sapiens, UniProt Q99873); experiment: Inhibition of PRMT1 using histone H4 as substrate preincubated for 10 mins followed by addition of [3H]SAM and incubated for 60 mins; summary of the method: as §1
[6] = molecular target: T3, Histone-lysine N-methyltransferase EHMT2 (Homo sapiens, UniProt Q96KQ7); experiment: Inhibition of G9a using histone H3 as substrate preincubated for 10 mins followed by addition of [3H]SAM and incubated for 60 mins; summary of the method: as §1
T3 sequence (Q96KQ7 whole entry): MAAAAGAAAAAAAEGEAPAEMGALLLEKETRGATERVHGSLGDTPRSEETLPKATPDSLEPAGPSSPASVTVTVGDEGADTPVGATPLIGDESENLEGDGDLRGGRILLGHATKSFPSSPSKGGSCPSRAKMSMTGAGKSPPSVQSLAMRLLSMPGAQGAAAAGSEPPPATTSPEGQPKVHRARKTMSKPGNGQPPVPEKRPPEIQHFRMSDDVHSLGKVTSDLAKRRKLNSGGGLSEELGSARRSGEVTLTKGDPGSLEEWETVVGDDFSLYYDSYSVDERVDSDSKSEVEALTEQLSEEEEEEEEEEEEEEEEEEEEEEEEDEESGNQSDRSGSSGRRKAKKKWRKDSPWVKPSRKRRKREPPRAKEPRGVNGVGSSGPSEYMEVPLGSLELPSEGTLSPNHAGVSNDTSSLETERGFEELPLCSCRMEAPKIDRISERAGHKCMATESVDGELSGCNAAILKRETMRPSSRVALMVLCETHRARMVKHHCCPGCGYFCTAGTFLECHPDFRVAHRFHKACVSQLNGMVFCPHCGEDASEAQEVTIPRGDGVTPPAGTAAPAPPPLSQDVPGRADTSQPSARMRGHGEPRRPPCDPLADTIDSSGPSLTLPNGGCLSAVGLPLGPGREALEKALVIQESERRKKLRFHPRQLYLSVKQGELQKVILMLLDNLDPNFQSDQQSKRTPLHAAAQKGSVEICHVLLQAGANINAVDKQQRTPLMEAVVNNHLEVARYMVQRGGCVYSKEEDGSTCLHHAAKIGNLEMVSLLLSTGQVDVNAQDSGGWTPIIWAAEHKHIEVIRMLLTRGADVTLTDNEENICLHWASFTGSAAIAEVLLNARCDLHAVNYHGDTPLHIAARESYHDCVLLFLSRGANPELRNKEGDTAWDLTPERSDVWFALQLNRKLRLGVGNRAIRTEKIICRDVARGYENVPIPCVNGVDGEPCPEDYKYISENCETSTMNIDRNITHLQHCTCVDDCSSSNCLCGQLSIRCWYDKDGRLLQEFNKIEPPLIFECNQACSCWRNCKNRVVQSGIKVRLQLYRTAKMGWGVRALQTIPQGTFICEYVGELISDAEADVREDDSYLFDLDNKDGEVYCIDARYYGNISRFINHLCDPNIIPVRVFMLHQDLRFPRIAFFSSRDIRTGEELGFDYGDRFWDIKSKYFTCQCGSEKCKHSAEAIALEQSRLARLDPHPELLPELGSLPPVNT

[7] = molecular target: DNA (cytosine-5)-methyltransferase 1 (Homo sapiens, UniProt P26358); experiment: Inhibition of DNMT1 using polydi-dc as substrate preincubated for 10 mins followed by addition of [3H]SAM and incubated for 60 mins; summary of the method: as §1
[8] = molecular target: EZH2/SUZ12/EED/RBBP7/RBBP4; experiment: Inhibition of PRC2 complex of FLAG-EZH2, EED, SUZ12, AEBP2 and RbAp48 using histone H3 peptide (21 to 44) as substrate and [3H]SAM after 1 hr; type: protein-complex assay

DNA (cytosine-5)-methyltransferase 1, sequence (P26358 whole entry): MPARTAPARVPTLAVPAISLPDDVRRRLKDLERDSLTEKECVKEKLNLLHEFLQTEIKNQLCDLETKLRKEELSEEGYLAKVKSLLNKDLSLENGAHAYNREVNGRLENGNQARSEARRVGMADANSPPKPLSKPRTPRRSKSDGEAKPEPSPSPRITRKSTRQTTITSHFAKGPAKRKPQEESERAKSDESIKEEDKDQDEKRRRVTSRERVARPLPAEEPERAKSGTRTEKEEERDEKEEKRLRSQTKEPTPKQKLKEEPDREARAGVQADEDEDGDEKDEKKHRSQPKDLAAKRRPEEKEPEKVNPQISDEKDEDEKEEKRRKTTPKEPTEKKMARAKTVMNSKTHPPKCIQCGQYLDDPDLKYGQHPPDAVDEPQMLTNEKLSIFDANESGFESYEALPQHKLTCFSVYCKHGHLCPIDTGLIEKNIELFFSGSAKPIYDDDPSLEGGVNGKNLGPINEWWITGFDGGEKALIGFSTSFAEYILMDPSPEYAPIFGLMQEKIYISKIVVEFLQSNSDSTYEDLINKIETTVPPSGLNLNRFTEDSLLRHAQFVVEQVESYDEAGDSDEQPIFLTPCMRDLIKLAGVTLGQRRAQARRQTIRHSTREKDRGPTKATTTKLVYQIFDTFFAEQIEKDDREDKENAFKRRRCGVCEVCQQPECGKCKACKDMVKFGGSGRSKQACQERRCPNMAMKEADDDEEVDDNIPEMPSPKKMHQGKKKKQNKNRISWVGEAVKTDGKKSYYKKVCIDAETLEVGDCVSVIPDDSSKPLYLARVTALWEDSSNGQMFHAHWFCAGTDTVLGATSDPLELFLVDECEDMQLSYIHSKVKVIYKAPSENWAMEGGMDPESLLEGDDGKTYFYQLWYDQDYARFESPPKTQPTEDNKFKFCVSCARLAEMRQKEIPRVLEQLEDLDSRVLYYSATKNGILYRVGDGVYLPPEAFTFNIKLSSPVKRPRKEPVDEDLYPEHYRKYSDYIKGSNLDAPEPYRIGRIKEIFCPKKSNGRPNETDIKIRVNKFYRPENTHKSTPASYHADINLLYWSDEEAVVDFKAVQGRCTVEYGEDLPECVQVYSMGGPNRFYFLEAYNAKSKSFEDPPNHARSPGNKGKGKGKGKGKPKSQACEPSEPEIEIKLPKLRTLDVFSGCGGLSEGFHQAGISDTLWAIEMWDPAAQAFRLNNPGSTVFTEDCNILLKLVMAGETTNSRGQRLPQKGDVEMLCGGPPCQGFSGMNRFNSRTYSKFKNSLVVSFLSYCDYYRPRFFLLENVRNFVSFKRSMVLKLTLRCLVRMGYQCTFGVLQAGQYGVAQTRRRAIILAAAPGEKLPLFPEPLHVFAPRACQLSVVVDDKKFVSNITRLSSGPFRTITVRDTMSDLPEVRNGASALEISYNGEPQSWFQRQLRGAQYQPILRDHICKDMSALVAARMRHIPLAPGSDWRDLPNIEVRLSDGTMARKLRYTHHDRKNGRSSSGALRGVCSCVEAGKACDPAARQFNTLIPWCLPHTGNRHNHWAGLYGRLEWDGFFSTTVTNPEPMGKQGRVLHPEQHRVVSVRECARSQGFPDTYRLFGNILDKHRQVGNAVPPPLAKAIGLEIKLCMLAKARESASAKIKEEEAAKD
Protein arginine N-methyltransferase 5, sequence (O14744 whole entry): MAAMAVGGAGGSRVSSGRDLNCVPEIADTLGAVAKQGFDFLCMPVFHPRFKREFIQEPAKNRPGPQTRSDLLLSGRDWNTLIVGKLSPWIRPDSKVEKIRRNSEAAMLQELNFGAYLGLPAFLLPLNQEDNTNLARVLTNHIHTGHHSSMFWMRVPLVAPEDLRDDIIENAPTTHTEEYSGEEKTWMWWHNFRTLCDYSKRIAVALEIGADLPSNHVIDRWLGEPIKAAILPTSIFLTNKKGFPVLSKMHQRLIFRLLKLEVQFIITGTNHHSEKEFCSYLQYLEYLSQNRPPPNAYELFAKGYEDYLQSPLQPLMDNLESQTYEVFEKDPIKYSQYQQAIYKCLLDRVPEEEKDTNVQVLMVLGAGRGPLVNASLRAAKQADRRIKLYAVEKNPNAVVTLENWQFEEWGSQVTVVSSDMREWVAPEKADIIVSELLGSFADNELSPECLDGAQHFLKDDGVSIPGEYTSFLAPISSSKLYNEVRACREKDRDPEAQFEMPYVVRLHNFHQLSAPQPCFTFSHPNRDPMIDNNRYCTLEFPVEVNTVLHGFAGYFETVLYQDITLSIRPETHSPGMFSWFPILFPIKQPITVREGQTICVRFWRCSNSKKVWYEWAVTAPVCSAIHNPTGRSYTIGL
Protein arginine N-methyltransferase 1, sequence (Q99873 whole entry): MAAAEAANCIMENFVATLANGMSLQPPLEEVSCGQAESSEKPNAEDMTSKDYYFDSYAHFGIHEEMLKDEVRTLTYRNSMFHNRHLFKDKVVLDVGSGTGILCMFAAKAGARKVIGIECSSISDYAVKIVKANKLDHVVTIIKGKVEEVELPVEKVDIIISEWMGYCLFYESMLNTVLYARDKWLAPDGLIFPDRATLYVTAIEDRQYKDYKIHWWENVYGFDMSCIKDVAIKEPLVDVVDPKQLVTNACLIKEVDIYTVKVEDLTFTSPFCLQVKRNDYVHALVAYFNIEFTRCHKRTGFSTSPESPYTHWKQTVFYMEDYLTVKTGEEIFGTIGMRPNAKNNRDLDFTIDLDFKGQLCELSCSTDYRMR
Histone-lysine N-methyltransferase SUV39H2, sequence (Q9H5I1 whole entry): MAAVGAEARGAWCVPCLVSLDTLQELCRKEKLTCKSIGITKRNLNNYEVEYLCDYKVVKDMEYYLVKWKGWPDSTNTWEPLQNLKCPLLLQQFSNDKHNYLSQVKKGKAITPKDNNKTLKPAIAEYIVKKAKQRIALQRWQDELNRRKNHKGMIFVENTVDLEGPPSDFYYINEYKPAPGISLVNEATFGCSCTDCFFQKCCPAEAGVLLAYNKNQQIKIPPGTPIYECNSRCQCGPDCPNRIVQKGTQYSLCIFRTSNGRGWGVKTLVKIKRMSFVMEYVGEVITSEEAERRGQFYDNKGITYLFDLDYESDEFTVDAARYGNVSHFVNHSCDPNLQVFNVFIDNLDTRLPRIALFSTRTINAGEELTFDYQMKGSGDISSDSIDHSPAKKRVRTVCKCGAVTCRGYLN

Row | IC50 [1] [µM] | IC50 [2] [µM] | IC50 [3] [µM] | IC50 [4] [µM] | IC50 [5] [µM] | IC50 [6] [µM] | IC50 [7] [µM] | IC50 [8] [µM] | Compound
1 | > 100 | > 100 | > 100 | > 100 | > 100 | > 100 | > 100 | 0.02 | Cc1cc(C)c(CNC(=O)c2cc(-c3ccc(N4CCN(C)CC4)nc3)cc3c2cnn3C(C)C)c(=O)[nH]1
2 | 123 | > 100 | > 100 | > 100 | > 100 | > 100 | > 100 | 0.004 | CCCc1cc(C)[nH]c(=O)c1CNC(=O)c1cc(-c2ccnc(N3CCN(C)CC3)c2)cc2c1cnn2C(C)C
3 | > 100 | > 100 | > 100 | > 100 | > 100 | > 100 | 121 | 0.004 | CCCc1cc(C)[nH]c(=O)c1CNC(=O)c1cc(-c2ccc(N3CCN(C)CC3)nc2)cc2c1cnn2C(C)C
